The list is not random: actives were taken first. Their share in the collection is about 2.3%.
Calb biofilm kill – kills Candida albicans biofilms. C. albicans biofilm + clotrimazole, Alamar Blue. inhibition, % at 6 µM. 85,000 tested, 0.14% active. AID 834;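 active = inhibition above 20%; inactive = inhibition below 20%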;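 also: preformed 24 hr biofilms exposed to compound for 48 hr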
SF-1 act – SF-1 (human) activation; Q13285; CHO-K1 Gal4-SF-1 LBD luciferase reporter; % increase over DMSO SF-1-specific signal; activation, % at 10 µM; 65,000 tested, 1.9% active;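 active = activation above the mean activation of all tested compounds plus 3 SD, cut at about 50% in these data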
Target sequence (Q13285 whole entry, looked up, the tested form may be a part): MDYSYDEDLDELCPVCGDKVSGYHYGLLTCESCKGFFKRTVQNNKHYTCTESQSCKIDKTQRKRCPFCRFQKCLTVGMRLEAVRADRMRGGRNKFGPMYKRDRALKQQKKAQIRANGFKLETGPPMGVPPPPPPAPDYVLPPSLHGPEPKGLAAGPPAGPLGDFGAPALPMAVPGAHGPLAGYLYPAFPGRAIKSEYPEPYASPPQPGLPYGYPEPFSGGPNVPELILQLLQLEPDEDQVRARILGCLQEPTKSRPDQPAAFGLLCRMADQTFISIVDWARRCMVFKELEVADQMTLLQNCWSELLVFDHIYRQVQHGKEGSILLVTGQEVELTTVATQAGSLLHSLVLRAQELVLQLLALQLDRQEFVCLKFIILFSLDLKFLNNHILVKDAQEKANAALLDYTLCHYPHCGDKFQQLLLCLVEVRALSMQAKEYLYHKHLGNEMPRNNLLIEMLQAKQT
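Material: Transient Gal4-SF-1 LBD reporter, CHO-K1 | Input: 4,000 cells/well | Dosing: One dose, 10 µM compound, 1% DMSO | Incubation: 20 h compound treatment, 37 °C | Detection: SteadyLite luciferase luminescence | Evaluation: Percent activation relative to DMSO median and mock-transfected background | Benchmarks: DMSO-treated SF-1-transfected cells as negative, DMSO-treated mock-transfected cells lacking SF-1 as background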
RORa activator – activates the human nuclear receptor RORA; 65,000 tested, 1.5% active; AID 560; P35398; CHO-K1 Gal4-RORA LBD luciferase reporter, luminescence; percent increase over mock-subtracted basal signal; activation, % at 10 µM;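 active = activation above the mean of all tested compounds plus 3 SD, cut at about 49% in these data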
JNK3 inh – JNK3 (human) kinase inhibition; P53779; AID 746; inhibition, % at 8 µM; purified JNK3 kinase activity, HTS; 60,000 tested, 0.61% active; in the data active = inhibition above about 17%
A number is an active result; i = inactive; nt = not tested or not shown.

SMILES | Calb biofilm kill | SF-1 act | RORa activator | JNK3 inh
COc1cccc(C(=O)NC2CCN(C(=O)N3CCCCC3)CC2)c1 | i | i | i | i
Clc1ccc2[nH]c3c(c2c1)CCc1cn[nH]c1-3 | i | i | i | 85
Cc1ccc2nc(-c3cccc(S(=O)(=O)N(C)C)c3)cn2c1 | i | 52 | 56 | i
C=CCn1c(C)cc(C(=O)CSc2nnc(NCc3ccccc3)s2)c1C | i | 59 | i | i
CCn1nnc(NC(=O)c2cccnc2)n1 | i | i | i | i
O=C(Nc1ccccn1)c1ccc(NC(=O)c2ccco2)cc1 | i | 60 | 71 | i
Cc1ccc(C(=O)CSc2nnnn2C(C)C)c(C)c1 | i | nt | nt | nt
CC(C)(C)c1ccc(OCC(O)CSc2ncn[nH]2)cc1 (stereo not given) | i | nt | nt | nt
COc1ccccc1S(=O)Cc1ccc(C(=O)NCCc2ccc(Cl)cc2)o1 (stereo not given) | i | i | i | i
Nc1nc(Nc2ccc(Cl)cc2Cl)nc(C(F)(F)F)n1 | i | 85.3 | 55.6 | i
CCOc1cc2[nH]c(=O)n(CCCCC(=O)NC3CCCCC3)c(=O)c2cc1OCC | nt | i | i | i
CCOc1ccccc1-c1nc(-c2ccncc2)no1 | i | nt | nt | nt
Cn1nnc2c(NCc3ccco3)nccc21 | i | i | i | nt
Cc1nc2c(-c3ccc(F)cc3)c(C)nn2c(C)c1CCC(=O)N1CCN(c2ccc(F)cc2)CC1 | i | nt | nt | nt
Cc1ccc(NC(=O)Cn2c(=O)oc3cc(S(=O)(=O)N4CCC(C)CC4)ccc32)cc1C | i | nt | nt | nt
O=C1NC(c2ccc3c(c2)OCO3)Nc2ccccc21 (stereo not given) | i | 71.9 | 62.9 | i
Cn1c(=O)c2c(nc(SCC(=O)NC3CCCCC3)n2C)n(C)c1=O | i | i | i | i
COc1ccc(CCNC(=O)CNS(=O)(=O)c2cccs2)cc1OC | i | nt | nt | nt
CS(=O)(=O)N1CCN(c2ccccc2NC(=O)CSc2ccc(Cl)cc2)CC1 | i | i | i | 21
c1ccc(-n2ncc3c(NCC4CCCO4)ncnc32)cc1 (stereo not given) | i | 81 | 57 | i
CCN1CCN(c2ncnc3c2cnn3-c2ccccc2)CC1 | i | 56 | i | i
CC(C)c1ccc2oc(-c3ccc(NC(=O)c4ncn[nH]4)cc3)nc2c1 | i | 65.9 | i | i
CCOc1ccc(-c2nnn(CC(=O)NCc3ccco3)n2)cc1OCC | i | nt | nt | nt
COCCn1c(C)cc(C(=O)COC(=O)c2ccc3ncsc3c2)c1C | i | 52 | i | i
COc1ccc(-c2nc(-c3ccncc3)no2)cc1OC | i | 74 | 68 | i
SMILES | Calb biofilm kill | SF-1 act | RORa activator | JNK3 inh
Cn1c(SCc2cc(=O)[nH]c3ccccc23)nnc1-c1ccc(Br)cc1 | i | nt | nt | nt
CCOC(=O)c1cnc(SC)nc1Sc1ccccc1 | i | nt | nt | nt
Cc1nnc(NC(=O)c2c(-c3ccccc3)noc2C)s1 | i | nt | nt | nt
O=C(NCc1cccs1)c1cc(-c2cccs2)on1 | i | 52.9 | 83.2 | i
c1ccc(-n2nc3c(ccc4cnnc43)[nH]2)cc1 | i | i | 55 | 30
CCOC(=O)c1c(C)[nH]c(C(=O)COC(=O)C2CC2C)c1C (stereo not given) | i | 54 | i | i
COc1ccc(-c2noc(-c3ccccc3Cl)n2)cc1OC | i | i | 82 | i
O=C(Nc1nnc(SCc2ccccc2)s1)c1cccs1 | i | i | i | i
Nc1nonc1-c1noc(N2CCCCC2)n1 | i | 54 | i | i
Cc1cc(C(=O)Nc2ccccn2)cs1 | nt | 62 | 56 | i
O=C(COc1ccccc1)Nc1ccc(-c2nnc(-c3ccco3)o2)cc1 | i | 65.7 | i | i
CCn1cc(Br)c(C(=O)NC(C)c2ccccc2)n1 (stereo not given) | i | i | i | i
Fc1ccccc1Cc1nnc2n1N=C(c1ccc(Cl)cc1)CS2 | i | nt | nt | nt
O=C(CSc1nnc(Cc2ccccc2)o1)Nc1ccc2c(c1)OCO2 | i | nt | nt | nt
CCOc1cccc(C(=O)Nc2cccc(-c3nnc(-c4ccccc4)o3)c2)c1 | i | i | i | i
O=C(Nc1cccc(Cl)c1)N1CCN(Cc2ccccc2)CC1 | i | 85 | 73 | i
CCC(c1nnc(SCc2nc3ccccc3s2)n1Cc1ccccc1)N(C)C (stereo not given) | i | 61 | i | i
CCOC(=O)N1CCC(n2c(SCC(=O)N3CCC(C)CC3)nc3ccccc3c2=O)CC1 | 24 | nt | nt | nt
Cc1cccc(-n2ncc3c(N4CCC(C)CC4)ncnc32)c1 | i | 70 | i | i
Cc1nc2ccc(C(=O)c3ccccc3)cc2[nH]1 | i | 57 | i | i
Cc1cc(C)cc(COn2ccnc2)c1 | i | nt | nt | nt
O=C(C1CCCN(S(=O)(=O)c2cccc3cccnc23)C1)N1CCN(c2ccc(F)cc2)CC1 (stereo not given) | i | i | i | i
Nc1nc2ccc(C(=O)Nc3ccccc3)cc2s1 | i | 90 | 62 | i
N=c1c(C(=O)NC2CCCCC2)cc2c(=O)n3ccccc3nc2n1CCN1CCOCC1 | i | i | i | i
CCn1nnc(NC(=O)c2cccc(-c3cc4ccccc4oc3=O)c2)n1 | i | 55 | i | i
SMILES | Calb biofilm kill | SF-1 act | RORa activator | JNK3 inh
COc1cc(C(=O)NCc2cn3ccsc3n2)cc(OC)c1OC | i | i | i | 24
Cc1nc2ccccc2c(=O)n1/N=C/c1ccccn1 | i | 50 | i | i
O=C(Nc1ccc2c(c1)oc1ccccc12)c1ccncc1 | i | i | i | i
Cn1cccc1C(C(=O)NC1CCCCC1)N(C(=O)Cc1cccs1)c1ccc2c(c1)OCCO2 (stereo not given) | nt | i | i | i
COc1cccc(NC(=O)C2CCCN(S(=O)(=O)c3cccc4cccnc34)C2)c1 (stereo not given) | i | i | i | i
O=C(Nc1nc2ccccc2s1)C1CC(=O)N(c2ccc(F)cc2)C1 (stereo not given) | i | nt | nt | nt
CN(C(=O)c1ccc(NC(=O)c2cnccn2)cc1)C1CCCCC1 | i | i | i | nt
CCN(CC)C(=O)CSc1ncnc2sc(-c3ccccc3)cc12 | i | nt | nt | nt
CC(C)OC(=O)CSc1nnc(-c2ccccc2)n1N | i | nt | nt | nt
O=C(NCc1ccccc1Cl)c1cnc2n(c1=O)CCS2 | i | i | i | i
c1ccc(-n2ncc3c(NC4CCCCCC4)ncnc32)cc1 | i | 91 | 77 | i
Clc1cc(Cl)c2nc(N3CCCCC3)sc2c1 | i | 61 | i | i
Cc1ccc(Cn2ccc(NC(=O)c3c(-c4ccccc4Cl)noc3C)n2)cc1 | i | i | i | nt
O=C(CCn1cnc2ccccc2c1=O)Nc1ccc(S(=O)(=O)N2CCCCC2)cc1 | i | i | i | 20.2
COc1cccc(NC(=O)c2nnn(Cc3ccc(Br)cc3F)c2N)c1 | i | i | 58 | i
c1ccc(-n2ncc3c(N4CCC5(CC4)OCCO5)ncnc32)cc1 | i | nt | nt | nt
O=C(CCn1cnc2ccccc2c1=O)Nc1ccc(S(=O)(=O)N2CCCC2)cc1 | i | i | i | 26.6
COc1ccc(C(=O)N2CCCC(c3nc(-c4cccs4)no3)C2)cc1 (stereo not given) | i | i | i | i
N#Cc1c(/N=C/c2cccs2)sc2c1CCCCC2 | i | i | i | i
CC(=O)c1c(C)nc(-c2ccc(Cl)cc2)nc1N=CN(C)C | i | 76 | 68 | i
CC(=O)Nc1cccc(-c2nc3ccccc3c(=O)o2)c1 | i | i | i | 18
COc1cc2[nH]c(=O)n(Cc3ccc(C(=O)NC4CCCC4)cc3)c(=O)c2cc1OC | 24 | nt | nt | nt
COc1cccc(C(=O)NCc2cn3ccsc3n2)c1 | i | i | i | i
Cc1cc(C)cc(-n2ccnc2SCC(=O)Nc2nccs2)c1 | i | i | i | i
Cc1c(C)[n+](=O)c2c(n1[O-])CCCCC2 | i | i | i | i
O=C(NCc1ccco1)c1cc(-c2ccc3c(c2)OCO3)on1 | i | i | 51 | i
COc1ccc(C(C)=O)cc1COC(=O)c1cc(C)oc1C | i | i | i | 18

Source: PubChem BioAssay (several laboratories)
